Source: ChEMBL document CHEMBL1125797, “Synthesis, characterization and myocardial uptake of cationic bis(arene)technetium(I) complexes” (J Med Chem, 1991)

Key:
Rattus norvegicus [1] = assay: Biodistribution of compound in rat liver at 5 min after intravenous administration; format: ADME, organism-based; settings: in vivo
Outline: (§1)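 Rats received the 99mTc complex in normal saline (~12.5 μCi/mL) by lateral tail vein injection at ~25 μCi/kg and were killed by cervical dislocation at the stated time. Tissues were washed with saline, blotted, weighed and γ-counted to give percent injected dose/g. Time-course values are averages of male and female rats.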

Rattus norvegicus [2] = assay: Biodistribution of compound in rat liver at 90 min after intravenous administration; format: ADME, organism-based; settings: in vivo, 1.5 h; outline: as §1
Rattus norvegicus [3] = assay: Biodistribution of compound in rat lungs at 1440 min after intravenous administration; format: ADME, organism-based, Lung; settings: in vivo, 24 h; outline: as §1
Rattus norvegicus [4] = assay: Biodistribution of compound in rat lungs at 180 min after intravenous administration; format: ADME, organism-based, Lung; settings: in vivo, 3 h; outline: as §1
Rattus norvegicus [5] = assay: Biodistribution of compound in rat lungs at 360 min after intravenous administration; format: ADME, organism-based, Lung; settings: in vivo, 6 h; outline: as §1
Rattus norvegicus [6] = assay: Biodistribution of compound in rat lungs at 45 min after intravenous administration; format: ADME, organism-based, Lung; settings: in vivo, 0.75 h; outline: as §1
Rattus norvegicus [7] = assay: Biodistribution of compound in rat lungs at 5 min after intravenous administration; format: ADME, organism-based, Lung; settings: in vivo; outline: as §1
Rattus norvegicus [8] = assay: Biodistribution of compound in rat lungs at 90 min after intravenous administration; format: ADME, organism-based, Lung; settings: in vivo, 1.5 h; outline: as §1
Rattus norvegicus [9] = assay: Biodistribution of compound in rat muscle at 1440 min after intravenous administration; format: ADME, organism-based, Muscle tissue; settings: in vivo, 24 h; outline: as §1
Rattus norvegicus [10] = assay: Biodistribution of compound in rat muscle at 180 min after intravenous administration; format: ADME, organism-based, Muscle tissue; settings: in vivo, 3 h; outline: as §1
Rattus norvegicus [11] = assay: Biodistribution of compound in rat muscle at 360 min after intravenous administration; format: ADME, organism-based, Muscle tissue; settings: in vivo, 6 h; outline: as §1
Rattus norvegicus [12] = assay: Biodistribution of compound in rat muscle at 45 min after intravenous administration; format: ADME, organism-based, Muscle tissue; settings: in vivo, 0.75 h; outline: as §1
Rattus norvegicus [13] = assay: Biodistribution of compound in rat muscle at 5 min after intravenous administration; format: ADME, organism-based, Muscle tissue; settings: in vivo; outline: as §1
Rattus norvegicus [14] = assay: Biodistribution of compound in rat muscle at 90 min after intravenous administration; format: ADME, organism-based, Muscle tissue; settings: in vivo, 1.5 h; outline: as §1
Rattus norvegicus [15] = assay: Biodistribution of compound in rat bone at 1440 min after intravenous administration; format: ADME, organism-based, Bone element; settings: in vivo, 24 h
Outline: (§2)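 Time course in Sprague-Dawley rats after lateral tail-vein injection of the 99mTc complex in normal saline (~12.5 μCi/mL) at ~25 μCi/kg. Tissues were sampled at the stated times, washed with saline, blotted, weighed and γ-counted to give percent injected dose per g. Values are averages of male and female rats.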

Rattus norvegicus [16] = assay: Biodistribution of compound in rat bone at 180 min after intravenous administration; format: ADME, organism-based, Bone element; settings: in vivo, 3 h; outline: as §2
Rattus norvegicus [17] = assay: Biodistribution of compound in rat bone at 45 min after intravenous administration; format: ADME, organism-based, Bone element; settings: in vivo, 0.75 h; outline: as §2
Rattus norvegicus [18] = assay: Biodistribution of compound in rat bone at 5 min after intravenous administration; format: ADME, organism-based, Bone element; settings: in vivo; outline: as §2
Rattus norvegicus [19] = assay: Biodistribution of compound in rat bone at 90 min after intravenous administration; format: ADME, organism-based, Bone element; settings: in vivo, 1.5 h; outline: as §2
Rattus norvegicus [20] = assay: Biodistribution of compound in rat bone marrow at 1440 min after intravenous administration; format: ADME, organism-based; settings: in vivo, 24 h; outline: as §2
Rattus norvegicus [21] = assay: Biodistribution of compound in rat bone marrow at 180 min after intravenous administration; format: ADME, organism-based; settings: in vivo, 3 h; outline: as §2
Rattus norvegicus [22] = assay: Biodistribution of compound in rat bone marrow at 360 min after intravenous administration; format: ADME, organism-based; settings: in vivo, 6 h; outline: as §2
Rattus norvegicus [23] = assay: Biodistribution of compound in rat bone marrow at 45 min after intravenous administration; format: ADME, organism-based; settings: in vivo, 0.75 h; outline: as §2
Rattus norvegicus [24] = assay: Biodistribution of compound in rat bone marrow at 90 min after intravenous administration; format: ADME, organism-based; settings: in vivo, 1.5 h; outline: as §2
Rattus norvegicus [25] = assay: Biodistribution of compound in rat bone marrow at 5 min after intravenous administration; format: ADME, organism-based; settings: in vivo; outline: as §2
Rattus norvegicus [26] = assay: Biodistribution of compound in rat brain after 5 min of administration; format: ADME, organism-based; settings: in vivo
Rattus norvegicus [27] = assay: Biodistribution of compound in rat eye at 1440 min after intravenous administration; format: ADME, organism-based; settings: in vivo, 24 h; outline: as §2
Rattus norvegicus [28] = assay: Biodistribution of compound in rat eye at 180 min after intravenous administration; format: ADME, organism-based; settings: in vivo, 3 h; outline: as §2
Rattus norvegicus [29] = assay: Biodistribution of compound in rat eye at 360 min after intravenous administration; format: ADME, organism-based; settings: in vivo, 6 h; outline: as §2
Rattus norvegicus [30] = assay: Biodistribution of compound in rat eye at 45 min after intravenous administration; format: ADME, organism-based; settings: in vivo, 0.75 h; outline: as §2
Rattus norvegicus [31] = assay: Biodistribution of compound in rat eye at 5 min after intravenous administration; format: ADME, organism-based; settings: in vivo; outline: as §2
Rattus norvegicus [32] = assay: Biodistribution of compound in rat eye at 90 min after intravenous administration; format: ADME, organism-based; settings: in vivo, 1.5 h; outline: as §2
Rattus norvegicus [33] = assay: Biodistribution of compound in rat feces at 1440 min after intravenous administration; format: ADME, organism-based; settings: in vivo, 24 h
Rattus norvegicus [34] = assay: Biodistribution of compound in rat feces at 360 min after intravenous administration; format: ADME, organism-based; settings: in vivo, 6 h
Rattus norvegicus [35] = assay: Biodistribution of compound in rat liver at 45 min after intravenous administration; format: ADME, organism-based; settings: in vivo, 0.75 h; outline: as §1
Rattus norvegicus [36] = assay: Biodistribution of compound in rat blood at 45 min after intravenous administration; format: ADME, organism-based; settings: in vivo, 0.75 h; outline: as §2
Rattus norvegicus [37] = assay: Biodistribution of compound in rat bone at 360 min after intravenous administration; format: ADME, organism-based, Bone element; settings: in vivo, 6 h; outline: as §2

Substance: Bis(1,3,5-trimethylbenzene)technetium
- Dose/g (Rattus norvegicus [1]): 10.4 % dose/organ
- Dose/g (Rattus norvegicus [2]): 3.6 % dose/organ
- Dose/g (Rattus norvegicus [3]): 0.2 % dose/organ
- Dose/g (Rattus norvegicus [4]): 0.48 % dose/organ
- Dose/g (Rattus norvegicus [5]): 0.34 % dose/organ
- Dose/g (Rattus norvegicus [6]): 0.86 % dose/organ
- Dose/g (Rattus norvegicus [7]): 1.15 % dose/organ
- Dose/g (Rattus norvegicus [8]): 0.6 % dose/organ
- Dose/g (Rattus norvegicus [9]): 25 % dose/organ
- Dose/g (Rattus norvegicus [10]): 30 % dose/organ
- Dose/g (Rattus norvegicus [11]): 29 % dose/organ
- Dose/g (Rattus norvegicus [12]): 26 % dose/organ
- Dose/g (Rattus norvegicus [13]): 30 % dose/organ
- Dose/g (Rattus norvegicus [14]): 25 % dose/organ
- Dose/g (Rattus norvegicus [15]): 0.8 % dose/organ
- Dose/g (Rattus norvegicus [16]): 1.5 % dose/organ
- Dose/g (Rattus norvegicus [17]): 1.8 % dose/organ
- Dose/g (Rattus norvegicus [18]): 3.5 % dose/organ
- Dose/g (Rattus norvegicus [19]): 1.4 % dose/organ
- Dose/g (Rattus norvegicus [20]): 0.02 % dose/organ
- Dose/g (Rattus norvegicus [21]): 0.13 % dose/organ
- Dose/g (Rattus norvegicus [22]): 0.09 % dose/organ
- Dose/g (Rattus norvegicus [23]): 0.36 % dose/organ
- Dose/g (Rattus norvegicus [24]): 0.13 % dose/organ
- Dose/g (Rattus norvegicus [25]): 0.37 % dose/organ
- Dose/g (Rattus norvegicus [26]): 0.1%
- Dose/g (Rattus norvegicus [27]): 0.01 % dose/organ
- Dose/g (Rattus norvegicus [28]): 0.016 % dose
- Dose/g (Rattus norvegicus [29]): 0.019 % dose
- Dose/g (Rattus norvegicus [30]): 0.028 % dose
- Dose/g (Rattus norvegicus [31]): 0.041 % dose
- Dose/g (Rattus norvegicus [32]): 0.044 % dose
- Dose/g (Rattus norvegicus [33]): 36.2 % dose
- Dose/g (Rattus norvegicus [34]): 0.4 % dose
- Dose/g (Rattus norvegicus [35]): 3.1 % dose
- Dose/ml (Rattus norvegicus [36]): 1.24 % dose
- Dose/g (Rattus norvegicus [37]): 1.3 % dose
